According to ChEMBL document CHEMBL6092172, “Exploration and characterization of the antimalarial activity of cyclopropyl carboxamides that target the mitochondrial protein, cytochrome b” (Eur J Med Chem, 2024):
Values belong to the compound of their own block, whether it stands above or below them. Active and inactive are the calls of the source. The calls are words filed in the database; no cut-off is given here.

How the values were obtained:
[1] = system: Plasmodium falciparum; experiment: Antimalarial activity against asexual N-cyclopropyl-4-((cyclopropyl(2,4-dichlorobenzyl)amino)methyl)benzamide-resistant Plasmodium falciparum harbouring DHODH genome with 2 fold CNV measured after 72 hrs by LDH assay; format: functional, organism-based
Outline: (§1)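 They were tested in a 72 h LDH assay: 10-point 3-fold dilutions […] in 0.1 % DMSO, with 100 nM chloroquine as the kill control. Incubation was 37 °C under 5 % CO2/5 % O2, then freeze–thaw, APAD/NBT/diaphorase mix, A650 after 30 min, and a four-parameter fit.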

[2] = system: Plasmodium falciparum; experiment: Antimalarial activity against asexual blood stage Plasmodium falciparum Dd2 incubated for 72 hrs by flow cytometry analysis; format: functional, organism-based; conditions: Dd2, 72 h
Outline: (§2)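 Asexual parasites were exposed to compound for 72 h and growth was read as SYBR green signal by flow cytometry (FACS).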

[3] = system: Plasmodium falciparum; experiment: Antimalarial activity in asexual blood-stage Plasmodium falciparum Dd2-B2 infected in human O+ RBC assessed as minimum inoculum of resistance at 3 times IC90 measured for 60 days by SYBR green/Mito tracker deep red based flow cytometry analysis; format: functional, organism-based; conditions: time 60.0 day
Outline: (§3)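 Cultures were grown in human O+ RBCs at 3 % hematocrit in AlbuMAX-supplemented RPMI-1640 at 37 °C under 5 % O2/5 % CO2/90 % N2. […] Wells were checked three times weekly by flow cytometry and smear; a well was positive at 0.3 % parasitemia with parasites seen on smear.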

[4] = system: Plasmodium falciparum; experiment: Effect on oxygen consumption rate in Plasmodium falciparum infected with human RBC at 5 uM by Seahorse XFe24 analyzer; format: functional, organism-based
Outline: (§4)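 Malate-dependent OCR of P. falciparum measured first as 5 basal timepoints. Compound (5 μM) then injected and OCR followed for 8 timepoints. TMPD (cytochrome c donor) then added for 5 timepoints, followed by NaN3 (complex IV inhibitor) for 5 timepoints. Means and SDs of 3 technical replicates.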

[5] = system: Plasmodium falciparum; experiment: Effect on oxygen consumption rate in Plasmodium falciparum infected with human RBC at 5 uM in presence of TMPD by Seahorse XFe24 analyzer; format: functional, organism-based; outline: as §4
[6] = system: Plasmodium falciparum; experiment: Effect on oxygen consumption rate in Plasmodium falciparum infected with human RBC at 5 uM in presence of NaN3 by Seahorse XFe24 analyzer; format: functional, organism-based; outline: as §4
[7] = system: Plasmodium falciparum; experiment: Antimalarial activity against asexual synchronized ring stage Plasmodium falciparum 3D7 infected with human RBC assessed as parasite growth inhibition measured after 48 hrs by giemsa staining based microscopy analysis; format: functional, organism-based; conditions: 3D7, Erythrocyte
Outline: (§5)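 Giemsa-stained blood smears scored by microscopy for stage progression.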

[8] = system: Plasmodium falciparum; experiment: Antimalarial activity against asexual synchronized ring stage Plasmodium falciparum 3D7 infected with human RBC assessed as parasite arrest measured after 24 hrs by giemsa staining based microscopy analysis; format: functional, organism-based; outline: as §5
[9] = system: Plasmodium falciparum; experiment: Antimalarial activity against asexual synchronized ring stage Plasmodium falciparum 3D7 infected with human RBC assessed as parasite arrest measured after 12 to 48 hrs by SYBR green staining based flow cytometry analysis; format: functional, organism-based; conditions: time 12-48 hrs
Outline: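 Parasitemia measured by flow cytometry of SYBR Green-stained infected RBCs; mean of three technical replicates.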

[10] = system: Plasmodium falciparum; experiment: Antimalarial activity against asexual synchronized ring stage Plasmodium falciparum 3D7 infected with human RBC assessed as parasite arrest at 10 times EC50 treated every 24 hrs for 120 hrs followed by compound washout and subsequent addition of RBCs measured after 28 days by parasite reduction ratio assay; format: functional, organism-based
Outline: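 Parasite reduction ratio assay on 3D7. […] Compound then washed out and uninfected RBCs and medium added. Regrowth measured by LDH assay after 28 days; means and SDs of 3 replicate experiments.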

[11] = system: Plasmodium falciparum; experiment: Antimalarial activity against asexual blood stage Plasmodium falciparum Dd2-B2 assessed as parasite recrudescence by measuring minimum inoculum of resistance measured for 60 days by flow cytometry; format: functional; conditions: time 60 day; outline: as §3
[12] = system: Plasmodium falciparum; experiment: Antiplasmodial activity against Plasmodium falciparum NF54 stage V gametocytes assessed as reduction in xanthurenic acid induced female gametocyte development measured after 48 hrs by fluorescence microscopic analysis; conditions: NF54, 48 h
[13] = system: Plasmodium falciparum; experiment: Antimalarial activity against asexual Plasmodium falciparum 3D7 incubated for 72 hrs by LDH assay; format: functional, organism-based; conditions: 3D7, 72 h
Outline: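 P. falciparum 3D7 asexual parasites exposed 72 h at 37 °C (5 % CO2, 5 % O2) to a 10-point 1-in-3 dilution series […], 0.1 % DMSO; 0.1 % DMSO and 100 nM chloroquine as controls. Plates frozen at −80 °C and thawed, then LDH read (lactate/APAD/NBT/diaphorase, Tris pH 7.5) at 650 nm after 30 min.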

[14] = system: Plasmodium falciparum; experiment: Antimalarial activity against asexual blood stage Plasmodium falciparum Dd2 harbouring Cyt b with I22L mutant incubated for 72 hrs by flow cytometry analysis; format: functional, organism-based; conditions: Dd2, 72 h; outline: as §2
[15] = system: Plasmodium falciparum; experiment: Antimalarial activity against asexual Plasmodium falciparum SB1-A6 incubated for 72 hrs by SYBR green staining based flow cytometry analysis; format: functional, organism-based; conditions: SB1-A6, 72 h; outline: as §2
[16] = system: Plasmodium falciparum; experiment: Antimalarial activity against asexual Plasmodium falciparum Dd2 harbouring ScDHODH incubated for 72 hrs by SYBR green staining based flow cytometry analysis; format: functional, organism-based; conditions: Dd2, 72 h; outline: as §2
[17] = system: Plasmodium falciparum; experiment: Antimalarial activity against asexual Plasmodium falciparum 3D7 harbouring cytb with V259L mutant at Qo site incubated for 72 hrs by SYBR green staining based flow cytometry analysis; conditions: 3D7, 72 h
[18] = system: HepG2; experiment: Cytotoxicity against human HepG2 cells assessed as reduction in cell viability measured after 48 hrs by cell-titer glo assay; format: functional
Outline: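 HepG2 cells grown in DMEM with 10 % FCS; 1000 cells per well seeded onto a 1:2 dilution series from 50 μM (0.5 % DMSO). Incubated 48 h at 37 °C, 5 % CO2. Viability read by CellTiter-Glo and normalised to DMSO and 10 μM bortezomib controls. Value from four-parameter fit; average of ≥2 independent experiments.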

[19] = system: Plasmodium falciparum; experiment: Antimalarial activity against asexual compound resistant Plasmodium falciparum harbouring cyt b […] mutant at Qo site measured after 72 hrs by LDH assay; format: functional, organism-based; outline: as §1
[20] = system: Plasmodium falciparum; experiment: Antimalarial activity against asexual compound resistant Plasmodium falciparum harbouring cyt b F264L mutant at Qo site measured after 72 hrs by LDH assay; format: functional, organism-based; outline: as §1
[21] = system: Plasmodium falciparum; experiment: Antimalarial activity against asexual 4-(((N-cyclopropyl-2,4,6-trimethylphenyl)sulfonamido)methyl)-N-methylbenzamide-resistant Plasmodium falciparum harbouring cyt b […] mutant at Qo site measured after 72 hrs by LDH assay; format: functional, organism-based; outline: as §1
[22] = system: Plasmodium falciparum; experiment: Antimalarial activity against asexual N-cyclopropyl-4-((cyclopropyl(2,4-dichlorobenzyl)amino)methyl)benzamide-resistant Plasmodium falciparum harbouring DHODH genome with 5 fold CNV measured after 72 hrs by LDH assay; format: functional, organism-based; outline: as §1
[23] = system: Plasmodium berghei; experiment: Antiplasmodial activity against exo-erythrocytic stage Plasmodium berghei sporozoites expressing GFP-Luc fused genes infected in human HepG2-A16-CD81 cells expressing EGFP assessed as reduction in parasite growth measured after 48 hrs by bioluminescence analysis; format: functional, organism-based; conditions: HepG2-A16-CD81, 48 h
Outline: (§6)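 HepG2 cells pre-treated with a 10-point dilution series of compound, then infected with luciferase-expressing P. berghei sporozoites. After 48 h, exoerythrocytic form viability read by bioluminescence.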

[24] = system: Plasmodium berghei; experiment: Antiplasmodial activity against liver stage Plasmodium berghei sporozoites infected in human HepG2 assessed as reduction in parasite growth measured after 48 hrs by bioluminescence analysis; format: functional, organism-based; conditions: HepG2, 48 h; outline: as §6
[25] = system: Plasmodium falciparum; experiment: Antiplasmodial activity against Plasmodium falciparum NF54 stage V gametocytes assessed as reduction in xanthurenic acid induced male gametocyte development measured after 48 hrs by fluorescence microscopic analysis; conditions: NF54, 48 h

SMILES: O=C(NC1CC1)c1ccc(CN(Cc2ccc(Cl)cc2Cl)C2CC2)cc1
EC50 [1]: 620 nM
EC50 [2]: 118 nM
Activity [3]: Active
Activity [4]: Active
Activity [5]: inactive
Activity [6]: Active
EC50 [7]: 2500 nM
Activity [8]: Active
Activity [9]: Active
Activity [10]: Active; Compound Showed Moderate To Slow Rate Of Kill Than Pyrimethamine And Slightly Quicker Than Atq
Activity [11]: 1.9 10^7No_unit
EC50 [12]: > 25000 nM

SMILES: Cc1cc(Nc2ccc(S(F)(F)(F)(F)F)cc2)n2nc(C(C)(F)F)nc2n1 [DSM-265]
EC50 [14]: 8 nM
EC50 [15]: > 10000 nM
EC50 [16]: > 10000 nM
Activity [4]: inactive
Activity [5]: inactive

SMILES: O=C1C(O)=C([C@H]2CC[C@H](c3ccc(Cl)cc3)CC2)C(=O)c2ccccc21 [ATOVAQUONE]
EC50 [14]: 5400 nM
EC50 [15]: > 10000 nM
EC50 [16]: > 10000 nM
Activity [4]: Active
Activity [5]: inactive
Activity [6]: Active
EC50 [7]: 11700 nM
Activity [8]: Active
Activity [9]: Active
EC50 [17]: 13 nM

SMILES: CNC(=O)c1ccc(CN(C2CC2)S(=O)(=O)c2c(C)cc(C)cc2C)cc1
EC50 [13]: 110 nM
CC50 [18]: > 40000 nM
EC50 [19]: 1730 nM
EC50 [20]: 2100 nM
EC50 [21]: 283 nM
EC50 [2]: 70 nM
EC50 [14]: 65 nM
EC50 [15]: > 10000 nM
EC50 [16]: > 10000 nM
EC50 [22]: 500 nM
Activity [3]: Active
Activity [4]: Active
Activity [5]: inactive
Activity [6]: Active
EC50 [7]: 1300 nM
Activity [8]: Active
Activity [9]: Active
Activity [10]: Active; Compound Showed Moderate To Slow Rate Of Kill Than Pyrimethamine And Slightly Quicker Than Atq
EC50 [23]: 70 nM
EC50 [24]: > 50000 nM
Activity [11]: >2 10^7No_unit
EC50 [17]: 420 nM
EC50 [25]: 1100 nM
EC50 [12]: > 25000 nM

SMILES: O=C(Nc1ccccc1)c1ccc(CN(Cc2ccc(Cl)cc2Cl)C2CC2)cc1
EC50 [13]: 1200 nM

Further lines, with some results ahead:

EC50 [13]: > 10000 nM
SMILES: CN(C(=O)c1ccc(CN(Cc2ccccc2)C2CC2)cc1)C1CC1

EC50 [12]: > 25000 nM
SMILES: CCCN(Cc1ccc(C(=O)NC2CC2)cc1)Cc1c(C)cc(C)cc1C

EC50 [13]: 150 nM
SMILES: Cc1cccc(CN(Cc2ccc(C(=O)NC3CC3)cc2)C2CC2)c1C
CC50 [18]: > 40000 nM

EC50 [13]: 590 nM
SMILES: O=C(NC1CC1)c1ccc(CN(Cc2ccccc2)Cc2ccccc2)cc1

EC50 [13]: 400 nM
SMILES: CC(C)CN(Cc1ccc(C(=O)NC2CC2)cc1)C1CC1

EC50 [13]: 1800 nM
SMILES: O=C(NC1CCCC1)c1ccc(CN(Cc2ccc(Cl)cc2Cl)C2CC2)cc1
